# Sampled rows, rich in hits. Any-hit rate of the full collection: about 1.5%.
# APJ antagonist: APJ receptor antagonism; AID 2521; inhibition, % at 20 µM; CHO-K1 APJ beta-arrestin complementation, luminescence; P35414; hit rate 0.32% among 330,000;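 active = inhibition above about 40% at 20 µM, limit read from the data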;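 note: cells challenged with 10 nM apelin-13 agonist together with compound; plate controls were apelin-13 plus DMSO wells for no effect and DMSO wells lacking apelin-13 for full effect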
# EBI2 antag: antagonists of human EBI2 receptor; P32249; EBI2 beta-arrestin recruitment, luminescence, 7a,25-OHC stimulated; inhibition, % at 5 µM; hit rate 0.81% among 360,000; in the data active = inhibition above about 38%;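 note: enzyme fragment complementation signal reports receptor beta-arrestin coupling in cells; 0% = agonist plus DMSO wells and 100% = wells without agonist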
# CCR6 antag: antagonists of human CCR6 receptor | CHO-K1 CCR6 PathHunter beta-arrestin, luminescence, CCL20-stimulated | hit rate 0.49% among 340,000 | AID 493098 | P51684 | inhibition, % at 20 µM;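 active = compounds whose inhibition of the agonist-driven luminescence signal at 20 µM reaches about 50%, limit read from the data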;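 note: cells stimulated with CCL20 at 14 nM final; plate controls were DMSO with CCL20 for no effect and DMSO without agonist for full effect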
# CXCR6 inh: CXCR6 (human) receptor inhibition | O00574 | CHO-K1 PathHunter CXCR6 beta-arrestin, luminescence | inhibition, % at 20 µM | hit rate 0.36% among 360,000 | AID 602244; in the data active = inhibition above about 34%, passing the limit was not always enough;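 note: antagonist mode with CXCL16 agonist at 10 nM final; 0% = 10 nM CXCL16 with DMSO and 100% = unstimulated wells without agonist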
# Target sequence (O00574 whole entry, looked up): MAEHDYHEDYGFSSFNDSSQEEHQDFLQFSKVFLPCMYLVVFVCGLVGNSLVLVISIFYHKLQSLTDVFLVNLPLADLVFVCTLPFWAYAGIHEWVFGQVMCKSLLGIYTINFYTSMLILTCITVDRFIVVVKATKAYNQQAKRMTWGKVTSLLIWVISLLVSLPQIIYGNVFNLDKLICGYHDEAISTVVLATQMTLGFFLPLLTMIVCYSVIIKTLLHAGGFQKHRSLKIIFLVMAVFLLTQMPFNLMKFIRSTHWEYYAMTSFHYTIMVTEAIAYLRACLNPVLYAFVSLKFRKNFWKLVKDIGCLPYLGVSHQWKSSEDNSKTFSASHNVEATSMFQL
# APJ ag: activates the human apelin receptor APJ; hit rate 0.11% among 330,000; P35414; AID 2520; CHO-K1 APJ PathHunter beta-arrestin, luminescence; 0% DMSO wells, 100% apelin; activation, % at 20 µM;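 active = activation more than six SD over the plate average, tested at 20 µM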;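 note: 0% = DMSO alone and 100% = apelin-13 at 10 nM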
#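 Incubation: overnight seeding, 90 min compound at 25 °C, 1 h detection; test system: PathHunter CHO-K1 APJ (AGTRL-1) beta-arrestin reporter cells; amount: 1000 cells/well; doses: one dose, 20 µM compound, 1% DMSO; measured by: beta-gal luminescence; measure: agonist-driven arrestin binding to APJ; benchmarks: negative DMSO alone, positive Apelin-13 at 10 nM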
# EBI2 antag conf: confirmation of human EBI2 receptor antagonists; EBI2 beta-arrestin luminescence, 7a,25-OHC antagonism; inhibition, % at 5 µM; hit rate 29% among 2,400; shares compounds with EBI2 antag;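 active = inhibition of at least 50%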
# EBI2 ag: counter-screen for EBI2 antagonists: EBI2 agonist activity. AID 652000. 2,400 tested, under 10 active. activation, % at 5 µM. EBI2-expressing cells, agonist mode, luminescence, 60 min; 0% vehicle, 100% 7α,25-dihydroxycholesterol control. shares compounds with EBI2 antag;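 active = activation of at least 50%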
# bGal counter: counter-screen for EBI2 antagonists: E. coli beta-galactosidase inhibition; purified beta-galactosidase, luminescent Galacton Star, 15 min; hit rate 1% among 2,400; inhibition, % at 5 µM; AID 652176; shares compounds with EBI2 antag;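 active = replicate-average signal at least 3 plate SD below neutral wells, shown as high inhibition, flagging enzyme-inhibiting false positives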;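 note: 0% = DMSO wells with enzyme and 100% = wells lacking enzyme; higher means stronger loss of beta-gal luminescence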
# Numbers without * were called inactive; . = no result shown.
SMILES,APJ antagonist,EBI2 antag,CCR6 antag,CXCR6 inh,APJ ag,EBI2 antag conf,EBI2 ag,bGal counter
COC(=O)c1cc(=O)n(CCc2ccccc2)c(=Nc2ccc(F)cc2)s1,12,36,26,10,-2,.,.,.
O=C(/C=C/c1ccccc1F)N1CCN(c2ccccn2)CC1,8,45*,9,-10,-3,32,0,5
CC1=C(C(=O)N(C(C)C)C(C)C)CC(CC(=O)NCc2ccco2)C(=O)N1CCCN1CCCC1=O (stereo unspecified),.,-9,.,2,.,.,.,.
COc1ccccc1N1CCN(C(=O)c2cc3c(C)nc4ccccc4c3o2)CC1,-40,74*,-15,-12,7,53*,2,3
COc1cccc(-c2onc3ccc(C4(C)OCCO4)cc23)c1,-5,48*,1,-13,5,11,0,8
O=C1C=C(c2ccc3ncccc3c2)C[C@@H](c2ccc3c(c2)OCO3)C1,11,66*,22,3,-3,45,-1,-4
O=C1C=C(c2ccc3ccccc3c2)C[C@@H](c2ccc(Cl)cc2)C1,3,74*,16,3,-5,70*,-1,-5
N/C(Cc1ccc(Cl)cc1)=N\OC(=O)c1ccc2ccccc2c1,-34,48*,-6,-8,16,16,2,6
CCCCNC(=O)C1(C)CCCCCN1Cc1cc2ccccc2o1 (stereo unspecified),.,18,.,6,.,.,.,.
O=C(c1ccc(Br)s1)N1CCN(C/C=C/c2ccccc2)CC1,-22,43*,-2,5,-1,16,-1,-5
FCCCOc1ccc(/C=N/OCc2ccc(Cl)cc2)cc1,13,60*,24,4,0,23,1,3
CCOC(=O)c1cnn(-c2nc(-c3ccc(F)cc3)cs2)c1C(F)(F)F,-6,53*,7,-12,-2,56*,1,6
COc1ccc2cc(-c3[nH]ncc3CN3CCCC3c3nonc3C)ccc2c1 (stereo unspecified),-26,46*,-2,-3,0,28,0,6
O=C1CCC[C@@H]2[C@H]3CCC[N+]4([O-])CCC[C@@H](CN12)[C@@H]34 (stereo partly specified),13,-9,-4,-5,-1,.,.,.
O=C(/C=C/c1ccc(OC2CSC2)cc1)c1ccc(Cl)cc1,14,43*,2,0,-3,12,0,8
COc1cccc(OCc2nnc(SCC(=O)N3c4ccccc4Sc4ccc(Cl)cc43)o2)c1,0,53*,-1,9,-3,28,0,-1
Cn1ccnc1C(=O)c1cc(SCC(=O)NCc2ccccc2)nc2ccccc12,-14,44*,4,-6,-3,-7,1,3
N#Cc1ccc(S(=O)(=O)N2CCN(CC(=O)NCC3(N4CCOCC4)CCCCC3)CC2)cc1,-3,2,5,2,-4,.,.,.
CC1=C/C(=N\NC(=S)Nc2cccnc2)CC(C)(C)C1,.,39*,46,11,.,78*,-2,-9
CC(C(=O)Nc1ccccc1C#N)N1C(=O)NC2(CCCCCC2)C1=O (stereo unspecified),-48,-3,1,5,4,.,.,.
COc1ccc(OCC(=O)N2CCN(C(=O)Cc3ccccc3)CC2)cc1,5,76*,9,1,-2,49,1,5
COCCNc1nc(NCCOC)c2sc(-c3ccccc3)cc2n1,.,12,.,3,.,.,.,.
CCOC(=O)[C@]12CCCC=C1N(Cc1cccc3ccccc13)C(=O)[C@H](CC(=O)NCCCN1CCCC1=O)C2,.,-11,.,-4,.,.,.,.
N#Cc1cccc(NC(=O)Cn2cnc(S(=O)(=O)N3CCCCC3)c2)c1,9,-6,8,6,6,.,.,.
COc1ccccc1-c1cc(NC(C)=O)c2ncc(-c3ccc(S(C)(=O)=O)cc3)n2c1,.,18,.,4,.,.,.,.
SMILES,APJ antagonist,EBI2 antag,CCR6 antag,CXCR6 inh,APJ ag,EBI2 antag conf,EBI2 ag,bGal counter
O=C(CN1C(=O)NC2(CCCCCC2)C1=O)Nc1ccc(OC(F)(F)F)cc1,.,6,.,-2,.,.,.,.
O=C(CSc1ccc(Br)cc1)Nc1ccccc1N1CCOCC1,2,43*,10,-3,-7,42,1,6
COc1cc(OC)cc(C(=O)N2CCN(C(=O)COc3ccc4ccccc4c3)CC2)c1,-8,85*,-6,0,1,68*,0,-6
CNC(=O)c1cc2c(-c3ccccc3)nn(C)c2s1,3,-7,-1,-4,1,.,.,.
COc1ccc(-c2nc(N)ncc2-c2ccccc2OC)c(O)c1,1,46*,11,-6,-5,15,0,11
Cc1c(C(=O)N2CCN(CCc3ccccn3)CC2)oc2ccc(Cl)cc12,10,54*,-4,-2,2,37,-1,6
CC(=O)N1c2ccc(S(=O)(=O)NCC3CCC(C(=O)NCc4ccc(C)cc4)CC3)cc2CC1C (stereo unspecified),9,57*,16,1,7,46,0,7
COc1cccc(N2CCN(C(=O)c3cc(-c4ccc(F)cc4)[nH]c3C)CC2)c1,-2,89*,-6,-4,-1,69*,-1,-14
Clc1cc(CSc2ccccc2)nc(-c2ccccc2)n1,16,7,21,-8,-4,.,.,.
COc1ccccc1N1CCN(C(=O)c2cc(-c3ccc4c(c3)OCO4)on2)CC1,-29,67*,-5,-2,-4,46,1,3
Cc1ccc(NC(=O)c2nc[nH]c2C(=O)NCC(=O)OC(C)(C)C)cc1,8,-40,2,-1,6,.,.,.
Cc1cccc(N2C(=O)/C(=C\c3ccc(OC(F)F)cc3)c3ccccc3C2=O)c1,-3,61*,10,-8,2,49,0,4
Cc1ccc(C2=NS(=O)(=O)N(C)C(C(=O)NCc3ccccc3)=C2)cc1,1,-3,11,0,-3,.,.,.
COc1ccc(Cl)cc1-c1cc(C(=O)NCc2cccs2)[nH]n1,.,6,.,1,.,.,.,.
COc1cccc(C(=O)c2c(-c3ccccc3)ncc3cc(OC)c(OC)cc23)c1,.,85*,27,3,.,56*,0,-14
CCCN(c1ccccc1C(=O)O)S(=O)(=O)c1ccc2c(c1)n(C)c(=O)n2C,2,-6,-6,-7,-3,.,.,.

# Screening data deposited in PubChem BioAssay by Sanford-Burnham Center for Chemical Genomics.
